Values after ≈ are worked out from the molar mass of the structure shown. Blank lines part the entries; values can stand above or below the molecule they belong to. Residues, ends and D or L forms follow the SMILES beside them.
Experiments:
Assay type in all cases: cell-based
[1] = test system: Candida albicans MTCC 227; experiment: Antifungal activity, Muller Hinton Broth dilution MIC; conditions: for MIC (anti-fungicidal activity) C. a.: Candida albicans MTCC 227, Muller Hinton Broth dilution, Sabouraud's dextrose broth, 28 °C, aerobic, 48 hours, triplicate experiments
Procedure, shortened: (§1)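 Broth dilution in Mueller Hinton medium. Test compounds were screened in triplicate at 1000, 500, 250 and 200 μg mL−1; actives were diluted further and retested. Fungal growth was followed in Sabouraud's dextrose broth at 28 °C, aerobic, for 48 h. MIC was taken as the lowest concentration preventing visible growth. Nystatin served as reference standard. Stocks were kept at −70 °C in trypticase-soy broth with 20% glycerol and subcultured three times before use.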

[2] = test system: Aspergillus niger MTCC 282; experiment: as above; conditions: for MIC (anti-fungicidal activity) A. n.: Aspergillus niger MTCC 282, Muller Hinton Broth dilution, Sabouraud's dextrose broth, 28 °C, aerobic, 48 hours, triplicate experiments
Procedure, shortened: as §1

[3] = test system: Staphylococcus aureus MTCC 96; experiment: Antibacterial activity, Mueller Hinton Broth microdilution MIC; conditions: vs Ampicillin (MIC 250 μg mL^−1)
[4] = test system: Escherichia coli MTCC 443; experiment: as above; conditions: for Potency relative to standard drug Ampicillin against E. coli: ratio of MIC values vs Ampicillin (MIC 100 μg mL^−1)
[5] = test system: Pseudomonas aeruginosa MTCC 1688; experiment: as above; conditions: ratio of MIC values vs Ampicillin (MIC 100 μg mL^−1)
[6] = test system: Streptococcus pyogenes MTCC 442; experiment: as above; conditions: ratio of MIC values vs standard drug (MIC 100 μg mL^−1)
[7] = vs Nystatin (active at 100 μg mL^−1)

SMILES: CC(C)[C@H](N)C(=O)N[C@@H](CS)C(=O)N1CCC[C@H]1C(=O)N[C@@H](Cc1c[nH]cn1)C(=O)N[C@@H](CCCNC(=N)N)C(=O)N[C@@H](CS)C(=O)O [Compound 7c, H-Val-Cys-Pro-His-Arg-Cys-OH] (H-VCPHRC-OH)
MIC (anti-fungicidal activity) C. a. [1]: 35 µg/mL (≈ 49 µM)
MIC (anti-fungicidal activity) A. n. [2]: 40 µg/mL (≈ 56 µM)
Potency relative to control drug Ampicillin against Staphylococcus aureus [3]: almost twice potent
Potency relative to standard drug Ampicillin against E. coli [4]: 2.5 times
Potency relative to standard drug Ampicillin against P. aeruginosa [5]: 2 times
Potency relative to standard drug Ampicillin against Streptococcus pyogenes [6]: 2 times

SMILES: CC(C)C[C@H](N)C(=O)N[C@@H](CS)C(=O)N1CCC[C@H]1C(=O)N[C@@H](Cc1c[nH]cn1)C(=O)N[C@@H](CCCNC(=N)N)C(=O)N[C@@H](CS)C(=O)O [Compound 7d, H-Leu-Cys-Pro-His-Arg-Cys-OH] (H-LCPHRC-OH)
MIC (anti-fungicidal activity) C. a. [1]: 20 µg/mL (≈ 27.5 µM)
Potency relative to Nystatin against Candida albicans [1, 7]: five times more potent
MIC (anti-fungicidal activity) A. n. [2]: 35 µg/mL (≈ 48.1 µM)
Potency relative to Nystatin against Aspergillus niger [2, 7]: almost three times more potent
Potency relative to standard drug Ampicillin against E. coli [4]: 4 times
Potency relative to standard drug Ampicillin against P. aeruginosa [5]: 2.5 times
Potency relative to standard drug Ampicillin against Streptococcus pyogenes [6]: five time more potent

SMILES: C[C@H](N)C(=O)N[C@@H](CS)C(=O)N1CCC[C@H]1C(=O)N[C@@H](Cc1c[nH]cn1)C(=O)N[C@@H](CCCNC(=N)N)C(=O)N[C@@H](CS)C(=O)O [Compound 7b, H-Ala-Cys-Pro-His-Arg-Cys-OH] (H-ACPHRC-OH)
MIC (anti-fungicidal activity) C. a. [1]: 55 µg/mL (≈ 80.2 µM)
MIC (anti-fungicidal activity) A. n. [2]: 50 µg/mL (≈ 72.9 µM)
Potency relative to control drug Ampicillin against Staphylococcus aureus [3]: almost twice potent
Potency relative to standard drug Ampicillin against E. coli [4]: around 2 times
Potency relative to standard drug Ampicillin against P. aeruginosa [5]: 2 times

SMILES: C[C@@H]1[C@H](O)[C@@H](C)/C=C/C=C/CC/C=C/C=C/C=C/C=C/C(O[C@H]2O[C@H](C)[C@@H](O)[C@H](N)[C@@H]2O)CC2O[C@](O)(CC(O)C(O)CCC(O)CC(O)CC(O)CC(=O)O[C@H]1C)CC(O)C2C(=O)O (some centres unmarked) [Nystatin, reference compound]
MIC (anti-fungicidal activity) C. a. [1]: 100 µg/mL (≈ 108 µM)
MIC (anti-fungicidal activity) A. n. [2]: 100 µg/mL (≈ 108 µM)

MIC ([4]; Escherichia coli, MTCC443, 48 h, read-out: MIC (anti-bacterial activity) E. c.): 100 µg/mL (≈ 286 µM)
SMILES: CC1(C)S[C@@H]2[C@H](NC(=O)[C@H](N)c3ccccc3)C(=O)N2[C@H]1C(=O)O [Ampicillin, reference compound]

SMILES: N=C(N)NCCC[C@H](NC(=O)[C@H](Cc1c[nH]cn1)NC(=O)[C@@H]1CCCN1C(=O)[C@H](CS)NC(=O)[C@@H]1CCCN1)C(=O)N[C@@H](CS)C(=O)O [Compound 7e, H-Pro-Cys-Pro-His-Arg-Cys-OH] (H-PCPHRC-OH)
MIC (anti-fungicidal activity) C. a. [1]: 50 µg/mL (≈ 70.2 µM)
MIC (anti-fungicidal activity) A. n. [2]: 55 µg/mL (≈ 77.3 µM)
Potency relative to control drug Ampicillin against Staphylococcus aureus [3]: almost twice potent
Potency relative to standard drug Ampicillin against E. coli [4]: around 2 times

SMILES: N=C(N)NCCC[C@H](NC(=O)[C@H](Cc1c[nH]cn1)NC(=O)[C@@H]1CCCN1C(=O)[C@H](CS)NC(=O)CN)C(=O)N[C@@H](CS)C(=O)O [Compound 7a, H-Gly-Cys-Pro-His-Arg-Cys-OH] (H-GCPHRC-OH)
MIC (anti-fungicidal activity) C. a. [1]: 60 µg/mL (≈ 89.3 µM)
MIC (anti-fungicidal activity) A. n. [2]: 65 µg/mL (≈ 96.8 µM)

SMILES: N=C(N)NCCC[C@H](NC(=O)[C@H](Cc1c[nH]cn1)NC(=O)[C@@H]1CCCN1C(=O)[C@H](CS)NC(=O)[C@@H](N)Cc1ccc(O)cc1)C(=O)N[C@@H](CS)C(=O)O [Compound 7f, H-Tyr-Cys-Pro-His-Arg-Cys-OH] (H-YCPHRC-OH)
MIC (anti-fungicidal activity) C. a. [1]: 40 µg/mL (≈ 51.4 µM)
MIC (anti-fungicidal activity) A. n. [2]: 50 µg/mL (≈ 64.3 µM)
Potency relative to control drug Ampicillin against Staphylococcus aureus [3]: almost twice potent
Potency relative to standard drug Ampicillin against E. coli [4]: around 2 times
Potency relative to standard drug Ampicillin against P. aeruginosa [5]: 2 times

From publication PMC11145139 (RSC Advances, 2024)
